The source made the active and inactive calls. No cut-off for these calls is given here.
Legend:
[1] = molecular target: T1, Protein cereblon/SWI/SNF-related matrix-associated actin-dependent regulator of chromatin subfamily A member 2 (Homo sapiens, UniProt P51531+Q96SW2); experiment: PROTAC activity at CRBN/SMARCA2 in human H322 cells harboring SMARCA4 mutant assessed as induction of SMARCA2 degradation at 0.1 uM in presence of MLN4924 by immunoblot analysis; assay type: cell-based
HCC515 = experiment: Antitumor activity against human HCC515 cells harboring SMARCA4 mutant xenografted in female athymic nude mouse assessed as tumor growth inhibition at 5 mg/kg, po administered once daily via gavage for 19 days relative to control; assay type: functional; settings: HCC515, 456 h, time 19 day, read-out: TGI
In short: (§1)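 Cells (H1568 2 × 10^6, H2023 10 × 10^6, HCC515 5 × 10^6) in PBS:Matrigel 1:1, 200 μL, injected subcutaneously into flanks of 6–8-week-old females. Randomized at mean tumor volume 60 mm3 (H1568) or <200 mm3 (others). Dosed in 0.5% methylcellulose + 0.2–1% Tween-80, sonicated on ice. Caliper tumor volume and body weight tracked, mean ± SEM.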

[2] = molecular target: Transcriptional coactivator YAP1 (Homo sapiens) (UniProt P46937); experiment: Induction of YAP1 phosphorylation at S127 residue in human H322 cells harboring SMARCA4 mutant at 0.1 uM incubated for 96 hrs by immunoblot analysis; assay type: cell-based; settings: filed as activator
Transcriptional coactivator YAP1 (Homo sapiens), sequence (P46937 whole entry): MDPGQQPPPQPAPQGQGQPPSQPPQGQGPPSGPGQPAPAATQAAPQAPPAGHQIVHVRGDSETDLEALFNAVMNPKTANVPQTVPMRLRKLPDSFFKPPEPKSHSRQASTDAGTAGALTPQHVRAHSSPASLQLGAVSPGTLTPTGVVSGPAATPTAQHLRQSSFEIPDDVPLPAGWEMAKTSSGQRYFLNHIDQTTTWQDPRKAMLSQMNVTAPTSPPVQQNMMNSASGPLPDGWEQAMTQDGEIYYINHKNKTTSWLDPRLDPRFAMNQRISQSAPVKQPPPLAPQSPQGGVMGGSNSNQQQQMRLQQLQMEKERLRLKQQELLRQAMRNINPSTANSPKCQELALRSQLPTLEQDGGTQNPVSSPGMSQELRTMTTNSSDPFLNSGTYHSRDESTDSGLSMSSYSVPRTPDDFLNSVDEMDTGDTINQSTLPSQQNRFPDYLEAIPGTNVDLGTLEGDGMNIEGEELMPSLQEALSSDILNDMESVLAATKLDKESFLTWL

[3] = Toxicity in female athymic nude mouse xenografted with human HCC515 cells harboring SMARCA4 mutant assessed as change in body weight at 5 mg/kg, po administered once daily via gavage for 19 days relative to control; assay type: organism-based; settings: in vivo, 456 h, time 19 day; in short: as §1
[4] = Toxicity in female athymic nude mouse xenografted with human NCI-H2030 cells harboring SMARCA4 mutant assessed as change in body weight at 5 mg/kg, po administered once daily via gavage for 17 days relative to control; assay type: organism-based; settings: in vivo, 408 h, time 17 day
In short: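 10 × 10^6 H2030 cells in PBS:Matrigel 1:1, 200 μL, injected subcutaneously into flanks of 6–8-week-old females. Randomized at mean tumor volume <200 mm3. Oral gavage once daily in 10% DMSO, 40% PEG300, 1% Tween-80, 49% saline. Caliper tumor volume and body weight monitored, mean ± SEM.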

[5] = In vivo PROTAC activity at CRBN/SMARCA2 in female athymic nude mouse xenografted with human NCI-H2023 cells harboring SMARCA4 mutant assessed as SMARCA2 degradation at 5 mg/kg, po administered once daily via gavage for 19 days by Western blotting analysis relative to control; assay type: functional; settings: time 19 day
In short: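 Female nude mice aged 6–8 weeks carried subcutaneous flank xenografts in PBS/Matrigel 1:1: H2023 at 10 × 10^6 cells or HCC515 at 5 × 10^6 cells. Randomised below 200 mm3. 5 mg/kg or vehicle given by oral gavage once daily for 19 days in 0.5% methylcellulose with Tween-80 (0.2% for H2023, 1% for HCC515). Tumours collected 24 h after dosing. SMARCA2 measured by Western blot against β-actin, relative to vehicle.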

[6] = molecular target: T1, Protein cereblon/SWI/SNF-related matrix-associated actin-dependent regulator of chromatin subfamily A member 2; experiment: PROTAC activity at CRBN/SMARCA2 in human H322 cells harboring SMARCA4 mutant assessed as induction of SMARCA2 degradation at 0.1 uM in presence of bortezomib by immunoblot analysis; assay type: cell-based
[7] = Antitumor activity against human NCI-H2023 cells harboring SMARCA4 mutant xenografted in female athymic nude mouse assessed as tumor growth inhibition at 5 mg/kg, po administered once daily via gavage for 19 days relative to control; assay type: functional; settings: NCI-H2023, 456 h, time 19 day, read-out: TGI; in short: as §1
[8] = Toxicity in female athymic nude mouse xenografted with human NCI-H2023 cells harboring SMARCA4 mutant assessed as change in body weight at 5 mg/kg, po administered once daily via gavage for 19 days relative to control; assay type: organism-based; settings: in vivo, 456 h, time 19 day; in short: as §1
[9] = molecular target: T1, Protein cereblon/SWI/SNF-related matrix-associated actin-dependent regulator of chromatin subfamily A member 2; experiment: PROTAC activity at CRBN/SMARCA2 in human H322 cells harboring SMARCA4 mutant assessed as induction of SMARCA2 degradation at 0.1 uM in presence of Gen-1 by immunoblot analysis; assay type: cell-based
[10] = Drug concentration in CRBN I391V mutant mouse plasma at 80 mg/kg, po administered once daily for 3 days and measured at 24 hrs post last dose; assay type: ADME, organism-based; settings: time 3 day
In short: (§2)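 Oral dosing once daily for 3 days: 5–80 mg/kg in C57BL/6 mice, 10–80 mg/kg in CrbnI391V mice. Euthanized 24 h after last dose. Plasma drug level measured. Spleen SMARCA2 by Western blot against actin loading control, relative to vehicle.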

[11] = Drug concentration in CRBN I391V mutant mouse plasma at 10 mg/kg, po administered once daily for 3 days and measured at 24 hrs post last dose; assay type: ADME, organism-based; settings: time 3 day; in short: as §2
[12] = molecular target: Transcriptional coactivator YAP1 (Homo sapiens) (UniProt P46937); experiment: Induction of YAP1 phosphorylation at S109 residue in human H322 cells harboring SMARCA4 mutant at 1 uM incubated for 96 hrs by immunoblot analysis; assay type: cell-based; settings: filed as activator
[13] = Drug concentration in C57BL/6 mouse plasma at 80 mg/kg, po administered once daily for 3 days and measured at 24 hrs post last dose; assay type: ADME, organism-based; settings: time 3 day; in short: as §2
[14] = Toxicity in immunocompromised mouse xenografted with human NCI-H1568 cells assessed as change in body weight at 80 mg/kg, administered once daily for 21 days; assay type: organism-based; settings: in vivo, 504 h, time 21 day
[15] = Toxicity in female athymic nude mouse xenografted with human NCI-H1568 cells harboring SMARCA4 mutant assessed as change in body weight at 40 mg/kg, po administered once daily via gavage for 13 days relative to control; assay type: organism-based; settings: in vivo, 312 h, time 13 day; in short: as §1
NCI-H2030 [16] = experiment: Inhibition of ERK phosphorylation in human NCI-H2030 cells harboring KRAS G12C mutant/SMARCA4 mutant assessed as reduction in p-ERK level at 1.25 uM incubated for 72 hrs in presence of sotorasib by Western blotting analysis; assay type: cell-based
NCI-H2030 [17] = experiment: Synergistic antitumor activity against human NCI-H2030 cells harboring KRAS G12C mutant/SMARCA4 mutant assessed as cell growth inhibition at 1 uM incubated for 7 days in presence of sotorasib by Incucyte S3 analysis; assay type: functional, cell-based; settings: time 7.0 day
In short: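 H2030 cells plated at 500 per well and grown overnight at 37 °C. Treated with 3-fold dilutions of sotorasib, test agent, or both. Confluency imaged every 4 h for 7 days on IncuCyte S3. Synergy scored as Bliss/Lowe consensus, >10 taken as synergy.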

[18] = Drug metabolism in mouse liver microsomes assessed as oxidative dealkylation and mono-oxygenation mediated M3 metabolite formation at 10 uM incubated for 60 mins by LC-UV-HRMS analysis; assay type: ADME, Microsome; settings: 1 h
In short: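 Compound at 10 μM incubated with mouse liver microsomes at 37 °C for 60 min. Metabolites detected by LC-UV-HRMS, structures proposed from MS and MS2 data, and each metabolite given as a percentage.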

[19] = Toxicity in immunocompromised mouse xenografted with human NCI-H1568 cells assessed as drug tolerance at 80 mg/kg, administered once daily for 21 days; assay type: organism-based; settings: in vivo, 504 h, time 21 day

Row | Compound | Activity [1] | inhibition in vivo at 5 mg/kg (HCC515) [%] | Activity [2] | Activity [3] [%] | Activity [4] [%] | Activity [5] [%] | Activity [6] | inhibition in vivo at 5 mg/kg [7] [%] | Activity [8] [%] | Activity [9] | concentration at 72 h [10] [nM] | concentration at 72 h [11] [nM] | Activity [12] | concentration at 72 h [13] [nM] | Activity [14] | Activity [15] [%] | inhibition (NCI-H2030 [16]) | Activity (NCI-H2030 [17]) | Drug metabolism [18] | Activity [19]
1 | Nc1nnc(-c2ccccc2O)cc1N1CCN(Cc2ccc(N3CCN(CCOc4cccc5c4C(=O)N(C4CCC(=O)NC4=O)C5=O)CC3)c(F)c2)CC1 (stereo not given) | inactive | 48.8 | Active | < 20 | < 20 | 76 | inactive | 62.5 | < 10 | inactive |  |  |  |  |  |  |  |  |  | 
2 | Nc1nnc(-c2ccccc2O)cc1N1CCN(Cc2ccc(N3CCC(CN4CCN(c5ccc6c(c5)C(=O)N(C5CCC(=O)NC5=O)C6=O)CC4)CC3)c(F)c2)CC1 (stereo not given) |  |  |  |  |  |  |  |  |  |  | 2450 | 1000 | Active | 1880 | Non-toxic | < 10 | Active | Active; Robust Synergistic Growth Inhibition Observed | metabolite_detected | Non-toxic
